According to ChEMBL document CHEMBL3875229, “Potent Antifungal Synergy of Phthalazinone and Isoquinolones with Azoles Against Candida albicans” (ACS Med Chem Lett, 2017):

What was measured:
Candida albicans [1] = test: Antifungal activity against Candida albicans HLY4123 after 16 hrs in presence of 0.05 ug/ml of fluconazole by ten fold serial dilution method; format: functional; conditions: HLY4123, 16 h
Candida albicans [2] = test: microbe, parasite or virus in culture; conditions: HLY4123, 16 h
[3] = Antifungal activity against Candida albicans clinical isolate 8 in presence of fluconazole; format: functional
Outline: (§1)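 Dose-dependent broth microdilution against fluconazole-resistant clinical isolates. Analogue concentration was varied while fluconazole was held fixed at each isolate's own MIC50, measured separately for fluconazole alone. EC50 is given as arithmetic mean ± SD of three independent experiments.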

[4] = Antifungal activity against Candida albicans clinical isolate 2 in presence of fluconazole; format: functional; outline: as §1
[5] = Antifungal activity against fluconazole-resistant Candida albicans clinical isolate 17 after 16 hrs in presence of 12 ug/ml fluconazole by broth microdilution assay; format: functional
[6] = Antifungal activity against fluconazole-resistant Candida albicans clinical isolate 36 after 16 hrs in presence of 64 ug/ml fluconazole by broth microdilution assay; format: functional
Candida albicans [7] = test: Antifungal activity against Candida albicans HLY4123 after 16 hrs in presence of 0.001 ug/ml of isavuconazole by ten fold serial dilution method; format: functional; conditions: HLY4123, 16 h
[8] = Antifungal activity against fluconazole-resistant Candida albicans clinical isolate 45 after 16 hrs in presence of 96 ug/ml fluconazole by broth microdilution assay; format: functional
[9] = Antifungal activity against fluconazole-resistant Candida albicans clinical isolate 26 after 16 hrs in presence of 32 ug/ml fluconazole by broth microdilution assay; format: functional
[10] = Antifungal activity against Candida albicans clinical isolate 45 after 16 hrs in presence of 0.5 ug/ml of isavuconazole by broth microdilution assay; format: functional
Candida albicans [11] = test: Antifungal activity against Candida albicans HLY4123 at 0.015 nM to […] after 16 hrs in presence of […] of fluconazole by checkerboard assay; format: functional
Outline: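 Analogue and fluconazole were combined in a checkerboard format against C. albicans HLY4123. Fractional inhibitory concentration indices were calculated, with 0.5 taken as the upper limit for pharmacological synergy.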

[12] = Antifungal activity against fluconazole-resistant Candida albicans clinical isolate 33 after 16 hrs in presence of 64 ug/ml fluconazole by broth microdilution assay; format: functional

Which EC50 (Candida albicans [1]) does the source give for `COc1ccc(-n2nc(C(=O)NCC(=O)NCCC3=CCCCC3)c3ccccc3c2=O)c(OC)c1` here?
Its EC50 is 49 nM.

And the EC50 (Candida albicans [2])?
The EC50 was 15 nM.

What about the EC50 [3] of the same molecule?
Its EC50 is 220 nM.

What about the EC50 [4] of the same molecule?
Its EC50 is 470 nM.

For `COc1cc(Br)ccc1-n1cc(C(=O)NCC(=O)NCCC2=CCCCC2)c2ccc(C#CCCCO)cc2c1=O`, which EC50 (Candida albicans [2]) is on record?
Its EC50 is > 100000 nM.

Which EC50 (Candida albicans [2]) does the source give for `Cc1c(Cl)ccc2c1NC(=O)[C@@]21[C@H]2C(=O)N(c3ccccc3)C(=O)[C@H]2[C@H]2CN(C(=O)OCc3ccccc3)CCN21` here?
Its EC50 is 0.3 nM.

Which EC50 (Candida albicans [2]) does the source give for `COc1cc(Br)ccc1-n1cc(C(=O)NCC(=O)NCCC2=CCCCC2)c2occc2c1=O` here?
The EC50 was > 10000 nM.

For `COc1cc(Br)ccc1-n1cc(C(=O)N[C@@H](CCCCNC(=O)OCc2ccccc2Cl)C(=O)NCCC2=CCCCC2)c2ccccc2c1=O`, which EC50 (Candida albicans [2]) is on record?
Its EC50 is 23 nM.

Which EC50 [5] does the source give for `COc1cc(Br)ccc1-n1cc(C(=O)NCC(=O)NCCC2=CCCCC2)c2ccccc2c1=O` here?
The EC50 was 74 nM.

What about the EC50 (Candida albicans [1]) of the same molecule?
The EC50 was 24 nM.

What about the EC50 (Candida albicans [2]) of the same molecule?
Its EC50 is 3 nM.

What about the EC50 [6] of the same molecule?
The EC50 was 32 nM.

What about the EC50 (Candida albicans [7]) of the same molecule?
The EC50 was 6 nM.

And the EC50 [8]?
Its EC50 is 170 nM.

And the EC50 [9]?
The EC50 was 11 nM.

What about the EC50 [10] of the same molecule?
Its EC50 is 110 nM.

What about the “fractional inhibitory concentration index (FICI)” value (Candida albicans [11]) of the same molecule?
The value was <0.17.

What about the EC50 [12] of the same molecule?
The EC50 was 371 nM.

With `COc1cc(Br)ccc1-n1nc(C(=O)NCC(=O)NCCC2=CCCCC2)c2ccccc2c1=O` as the molecule, how does the EC50 [5] read?
Its EC50 is 39 nM.

And the EC50 (Candida albicans [1])?
The EC50 was 7 nM.

What about the EC50 (Candida albicans [2]) of the same molecule?
The EC50 was 1 nM.

And the EC50 [6]?
The EC50 was 20 nM.

And the EC50 (Candida albicans [7])?
Its EC50 is 4 nM.

And the EC50 [8]?
The EC50 was 65 nM.

What about the EC50 [9] of the same molecule?
The EC50 was 17 nM.

And the EC50 [10]?
Its EC50 is 13 nM.

And the “fractional inhibitory concentration index (FICI)” value (Candida albicans [11])?
Its value is <0.12.

What about the EC50 [12] of the same molecule?
Its EC50 is 72 nM.

With `COc1cc(Br)ccc1-n1cc(C(=O)NCC(=O)NCCC2=CCCCC2)c2ccc(Br)cc2c1=O` as the molecule, how does the EC50 (Candida albicans [2]) read?
Its EC50 is 3 nM.

Which EC50 (Candida albicans [2]) does the source give for `COc1ccc(-n2cc(C(=O)NCC(=O)NCCC3=CCCCC3)c3ccccc3c2=O)c(OC)c1` here?
Its EC50 is 33 nM.

For `COc1cc(Br)ccc1-n1cc(C(=O)NCC(=O)NCCC2=CCCCC2)c2sccc2c1=O`, which EC50 (Candida albicans [2]) is on record?
Its EC50 is 230 nM.

For `COc1cc(Br)ccc1-n1cc(C(=O)NCCc2ccccc2)c2ccccc2c1=O`, which EC50 (Candida albicans [2]) is on record?
The EC50 was 220 nM.

With `COc1cc(C)ccc1-n1cc(C(=O)NCC(=O)NCCC2=CCCCC2)c2ccccc2c1=O` as the molecule, how does the EC50 (Candida albicans [2]) read?
The EC50 was 65 nM.

Which EC50 (Candida albicans [2]) does the source give for `COc1cc(Br)ccc1-n1cc(C(=O)NCC(=O)NCCc2ccccc2)c2ccccc2c1=O` here?
Its EC50 is 20 nM.

For `COc1cc(C#CCCCO)ccc1-n1cc(C(=O)NCC(=O)NCCC2=CCCCC2)c2ccccc2c1=O`, which EC50 (Candida albicans [2]) is on record?
Its EC50 is > 100000 nM.
